# Experiments:
# [1] = target: Protein kinase C theta type (Homo sapiens, UniProt Q04759); test: Binding affinity to GST-tagged PKCtheta expressed in Escherichia coli BL21(DE3) by fluorescence quenching
# In short: (§1)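 Isolated C1B subdomain made in E. coli as GST fusion, purified on glutathione-Sepharose, GST removed by thrombin, then ammonium sulfate precipitation and Superdex 75 gel filtration. Excitation 280 nm, intrinsic emission at 350 nm as (F0-F)/F, Hill fit gives EC50.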
# [2] = target: Protein kinase C delta type (Homo sapiens, UniProt Q05655); test: Binding affinity to GST-tagged PKCdelta expressed in Escherichia coli BL21(DE3) by fluorescence quenching; in short: as §1
# [3] = target: T1, Protein kinase C epsilon type (Homo sapiens, UniProt Q02156); test: Binding affinity to GST-tagged PKCepsilon expressed in Escherichia coli BL21(DE3) by fluorescence quenching; in short: as §1
# T1 sequence (Q02156 whole entry): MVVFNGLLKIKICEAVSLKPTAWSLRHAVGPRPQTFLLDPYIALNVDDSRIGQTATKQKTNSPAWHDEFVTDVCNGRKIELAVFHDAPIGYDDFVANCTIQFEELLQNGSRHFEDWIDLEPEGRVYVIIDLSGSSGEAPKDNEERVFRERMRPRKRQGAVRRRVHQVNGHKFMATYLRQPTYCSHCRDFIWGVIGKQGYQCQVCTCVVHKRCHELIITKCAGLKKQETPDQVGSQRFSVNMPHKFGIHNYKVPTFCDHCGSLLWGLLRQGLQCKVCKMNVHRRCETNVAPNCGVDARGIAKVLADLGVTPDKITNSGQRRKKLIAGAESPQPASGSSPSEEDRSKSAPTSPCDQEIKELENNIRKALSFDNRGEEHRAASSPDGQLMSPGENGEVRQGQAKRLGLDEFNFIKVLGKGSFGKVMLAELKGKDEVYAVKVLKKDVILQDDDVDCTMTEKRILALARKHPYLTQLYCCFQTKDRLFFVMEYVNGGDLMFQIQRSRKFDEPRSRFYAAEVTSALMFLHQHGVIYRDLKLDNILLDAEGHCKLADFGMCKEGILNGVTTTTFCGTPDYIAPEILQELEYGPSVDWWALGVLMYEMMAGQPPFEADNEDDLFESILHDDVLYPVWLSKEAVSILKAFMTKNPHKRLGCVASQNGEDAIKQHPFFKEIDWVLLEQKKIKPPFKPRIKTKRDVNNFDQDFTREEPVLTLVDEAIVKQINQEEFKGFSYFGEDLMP
# Chain of Protein kinase C theta type (Q04759 whole entry, the tested form may be a part): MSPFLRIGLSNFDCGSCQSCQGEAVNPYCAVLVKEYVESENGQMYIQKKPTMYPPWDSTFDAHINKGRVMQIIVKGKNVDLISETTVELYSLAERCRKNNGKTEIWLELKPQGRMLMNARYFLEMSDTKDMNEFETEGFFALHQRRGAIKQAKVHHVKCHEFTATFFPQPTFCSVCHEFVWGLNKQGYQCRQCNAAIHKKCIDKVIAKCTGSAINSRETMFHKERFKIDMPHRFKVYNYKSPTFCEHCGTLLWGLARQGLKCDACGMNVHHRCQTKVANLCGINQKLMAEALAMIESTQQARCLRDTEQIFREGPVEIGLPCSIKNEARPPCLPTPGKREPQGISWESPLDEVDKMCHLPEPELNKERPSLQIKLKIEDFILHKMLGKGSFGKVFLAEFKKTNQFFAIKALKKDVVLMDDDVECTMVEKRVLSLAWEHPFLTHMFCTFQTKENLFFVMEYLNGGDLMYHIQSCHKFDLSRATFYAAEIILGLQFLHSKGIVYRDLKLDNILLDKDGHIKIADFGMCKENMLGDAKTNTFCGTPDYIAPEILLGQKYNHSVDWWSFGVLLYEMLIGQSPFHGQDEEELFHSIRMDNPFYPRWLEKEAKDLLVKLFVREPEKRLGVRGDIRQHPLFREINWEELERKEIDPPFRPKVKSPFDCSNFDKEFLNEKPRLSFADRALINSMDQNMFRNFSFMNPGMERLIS
# Chain of Protein kinase C delta type (Q05655 whole entry): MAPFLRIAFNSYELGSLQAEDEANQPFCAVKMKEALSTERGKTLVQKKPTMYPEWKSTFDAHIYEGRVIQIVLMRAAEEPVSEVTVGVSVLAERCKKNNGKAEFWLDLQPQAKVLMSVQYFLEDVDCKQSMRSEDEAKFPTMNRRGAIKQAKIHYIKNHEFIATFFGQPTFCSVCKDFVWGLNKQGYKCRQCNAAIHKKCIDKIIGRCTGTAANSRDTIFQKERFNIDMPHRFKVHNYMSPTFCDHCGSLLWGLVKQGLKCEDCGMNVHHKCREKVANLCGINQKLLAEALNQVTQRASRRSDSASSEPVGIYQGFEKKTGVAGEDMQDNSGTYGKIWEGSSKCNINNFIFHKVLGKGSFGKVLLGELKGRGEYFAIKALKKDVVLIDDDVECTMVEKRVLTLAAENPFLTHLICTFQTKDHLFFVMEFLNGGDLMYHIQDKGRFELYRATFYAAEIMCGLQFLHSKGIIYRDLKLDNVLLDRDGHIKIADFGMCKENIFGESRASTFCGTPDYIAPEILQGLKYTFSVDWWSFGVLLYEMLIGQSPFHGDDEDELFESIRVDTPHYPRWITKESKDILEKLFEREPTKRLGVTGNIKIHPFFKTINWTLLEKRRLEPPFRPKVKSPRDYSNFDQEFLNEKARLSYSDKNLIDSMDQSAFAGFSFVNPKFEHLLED
EC50 [1],EC50 [2],EC50 [3],Compound
4 µM,8.69 µM,9.79 µM,CCCCCCCCOc1ccc(/C=C/C(O)=C/C(=O)/C=C/c2ccc(O)c(OC)c2)cc1OC
8.67 µM,7.49 µM,14.3 µM,CCCCCCCC/C=C\CCCCCCCC(=O)OC[C@H](CO)OC(=O)CCCCCCC/C=C\CCCCCCCC
6.57 µM,12.5 µM,11.1 µM,O=C(/C=C(O)/C=C/c1ccc(O)c(O)c1)/C=C/c1ccc(O)c(O)c1
5.95 µM,8.98 µM,10.6 µM,CCCCCCCCCCCCCCCCOc1ccc(/C=C/C(O)=C/C(=O)/C=C/c2ccc(O)c(OC)c2)cc1OC

Compound,EC50 [1],EC50 [2],EC50 [3]
CCCCCCCC(=O)OC[C@H](CO)OC(=O)CCCCCCC,5.24 µM,–,–
COc1cc(/C=C/C(=O)CC(=O)/C=C/c2ccc(O)c(OC)c2)ccc1O [CURCUMIN],11.1 µM,10.7 µM,8.81 µM
CCCCCCCCCCCCCC(=O)O[C@@H]1[C@@H](C)[C@@]2(O)[C@@H](C=C(CO)C[C@]3(O)C(=O)C(C)=C[C@@H]23)[C@@H]2C(C)(C)[C@]12OC(C)=O [PHORBOL MYRISTATE ACETATE],3.19 µM,5.17 µM,5.56 µM
